The results in this text go back to ChEMBL document CHEMBL4321860, “Disrupting the Conserved Salt Bridge in the Trimerization of Influenza A Nucleoprotein” (J Med Chem, 2020).

Active and inactive are the calls of the source. No cut-off for these calls is given here.

Data set [1] can be described thus: Inhibition of nucleoprotein trimerization in recombinant Influenza A virus A/WSN/1933 (H1N1) infected in MDCK cells assessed as reduction in reduction in E339(carboxyl group)-R416(guanidino group) interaction by measuring virus-induced cytopathic effect after 48 hrs by CellTiter 96 AQueous non-radioactive cell proliferation assay. The data set is classed as cell-based. An outline of the steps: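 CPE protection assay. Virus at 100 TCID₅₀ is mixed 1:1 with compound at varied concentrations and added to MDCK cells (1 × 10⁵ cells/mL). After 48 h at 37 °C/5% CO₂, CPE is read with CellTiter 96 AQueous reagent. EC₅₀, the concentration giving 50% protection from CPE, is obtained by fitting percent CPE against concentration.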

Data set [2] in a line: Cytotoxicity against dog MDCK cells after 48 hrs by CellTiter 96 AQueous non-radioactive cell proliferation assay. In kind it is cell-based, Canis lupus familiaris. The procedure, abridged:
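MDCK cells, grown in DMEM with 10% FBS and penicillin−streptomycin at 37 °C/5% CO₂, seeded at 1 × 10⁵ cells/mL and exposed to varied compound concentrations without virus. Incubated 48 h at 37 °C under 5% CO₂, then read with CellTiter 96 AQueous (MTS) reagent. CC₅₀ is the 50% cytotoxic concentration from the curve fit.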

Data set [3] is described as follows: Aqueous solubility of compound. The settings on record: buffer. The data set is classed as physicochemical.
For data set [4], the system named is Influenza A virus. The data set can be described thus: Antiviral activity against Influenza A virus A/WSN/1933 (H1N1) infected in BALB/c mouse assessed as increase in animal body weight at 20 mg/kg/day, ip administered for 5 days and measured after 10 days post infection. In kind it is functional, organism-based. An outline of the steps:
(§1)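 Female BALB/c mice (18−20 g), quarantined 48−72 h, anesthetized i.p. (zoletil or ketamine/xylazine). Drug in PBS with 40% PEG 400 given i.p. twice daily for 5 days. Intranasal virus challenge (25 μL, 2X mouse LD₅₀) 4 h after first dose. Vehicle-only controls on the same schedule; 10 mice/group. Survival and body weight recorded daily for 14 days.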

Data set [5] has as its system Influenza A virus. The data set can be described thus: Antiviral activity against Influenza A virus A/WSN/1933 (H1N1) infected in BALB/c mouse assessed as animal survival rate at 20 mg/kg/day, ip administered for 5 days and measured after 14 days relative to control. The data set is classed as functional. An outline of the steps: as §1

Consider `CCOCCCNC(=O)c1csc(Nc2cc(F)c(Cl)c(F)c2)n1` [listing 1 of 2 here], for which, in data set [1], the concentration for a half-maximal effect (EC50) was 0.12 µM. In addition, the 50% cytotoxic concentration (CC50) at 48 h in data set [2] is over 100 µM. The solubility entry in data set [3] is recorded as “Insoluble”.

Consider `Cc1cc(Nc2nc(C(=O)NCCCOC(C)C)cs2)cc(C)c1Cl`, for which the 50% effective concentration (EC50) in data set [1] turned out to be 1.3 µM. For the same compound, in data set [2], the CC50 at 48 h was over 100 µM.

As to `O=C(NCCCN1CCOCC1)c1csc(Nc2ccc(Cl)c(Cl)c2)n1`, the concentration giving a half-maximal response (EC50) in data set [1] is 2.7 µM. Further, the CC50 at 48 h in data set [2] was found to be 35.6 µM.

As for `CCOCCCNC(=O)c1csc(Nc2cc(C)c(Cl)c(C)c2)n1`, the EC50 in data set [1] came out at 2.3 µM. The CC50 at 48 h in data set [2] is over 100 µM.

For `CCOCCCNC(=O)c1csc(Nc2ccc(Cl)c(F)c2)n1`, the concentration for a half-maximal effect (EC50) in data set [1] is 0.6 µM. The 50% cytotoxic concentration (CC50) at 48 h in data set [2] is over 100 µM.

Consider `Cc1cc(Nc2nc(C(=O)NCCCN3CCOCC3)cs2)cc(C)c1Cl`, for which the EC50 in data set [1] is 3.1 µM. Moreover, the 50% cytotoxic concentration (CC50) at 48 h in data set [2] worked out at 45.7 µM.

With `CC(C)OCCCNC(=O)c1csc(Nc2cc(Cl)c(Cl)c(Cl)c2)n1`, the concentration giving a half-maximal response (EC50) in data set [1] was 0.6 µM. Also, the CC50 at 48 h in data set [2] is over 100 µM.

With `CC(C)OCCCNC(=O)c1csc(Nc2cc(F)c(Cl)c(F)c2)n1` [listing 1 of 2 here], in the data set on Influenza A virus [4], the result was Active.

In the case of `CC(C)OCCCNC(=O)c1csc(Nc2ccc(Cl)c(Cl)c2)n1`, the half-maximal effective concentration (EC50) in data set [1] was determined as 0.7 µM. In addition, the CC50 at 48 h in data set [2] is 100 µM.

For `Cc1cc(Nc2nc(C(=O)NCCCN3CCOCC3)cs2)ccc1Cl`, the concentration giving a half-maximal response (EC50) in data set [1] came out at 3.7 µM. Besides, the CC50 at 48 h in data set [2] was determined as 47 µM.

For the compound `CC(C)OCCCNC(=O)c1csc(Nc2cc(F)c(Cl)c(F)c2)n1` [listing 2 of 2 here], the half-maximal effective concentration (EC50) in data set [1] came to 0.11 µM. For the same compound, the half-maximal cytotoxic concentration (CC50) at 48 h in data set [2] was over 100 µM. In addition, the solubility entry in data set [3] is given as “Insoluble”.

With `CCOCCCNC(=O)c1csc(Nc2ccc(Cl)c(Cl)c2)n1`, the EC50 in data set [1] came out at 0.2 µM. Further, the CC50 at 48 h in data set [2] is over 100 µM.

For `CCOCCCNC(=O)c1csc(Nc2cc(F)c(Cl)c(F)c2)n1` [listing 2 of 2 here], in the data set with Influenza A virus [4], the outcome was Active.

For the compound `CC(C)OCCCNC(=O)c1csc(Nc2cc(F)c(Cl)c(F)c2)n1.O=S(=O)(O)O.O=S(=O)(O)O`, the Activity with Influenza A virus [5] was 30%.

As for `CC(C)OCCCNC(=O)c1csc(Nc2ccc(Cl)cc2)n1`, the EC50 in data set [1] was 1.2 µM. Further, in data set [2], the half-maximal cytotoxic concentration (CC50) at 48 h is over 100 µM.

As to `Cc1cc(Nc2nc(C(=O)NCCCOC(C)C)cs2)ccc1Cl`, in data set [1], the concentration giving a half-maximal response (EC50) worked out at 1.2 µM. In addition, the CC50 at 48 h in data set [2] is over 100 µM.

`CCOCCCNC(=O)c1csc(Nc2cc(Cl)c(Cl)c(Cl)c2)n1`: in data set [1], the EC50 was determined as 0.4 µM. The CC50 at 48 h in data set [2] is over 100 µM.

Regarding `O=C(NCCCN1CCOCC1)c1csc(Nc2ccc(Cl)c(F)c2)n1`, the half-maximal effective concentration (EC50) in data set [1] came to 3.2 µM. Further, the 50% cytotoxic concentration (CC50) at 48 h in data set [2] came out at 45 µM.

For `CCOCCCNC(=O)c1csc(Nc2ccc(Cl)c(C)c2)n1`, in data set [1], the 50% effective concentration (EC50) was found to be 1 µM. Besides, the 50% cytotoxic concentration (CC50) at 48 h in data set [2] is 52 µM.

For the compound `O=C(NCCCN1CCOCC1)c1csc(Nc2cc(F)c(Cl)c(F)c2)n1`, the EC50 in data set [1] is 0.8 µM. In data set [2], the CC50 at 48 h is 52 µM.

Take `O=C(NCCCN1CCOCC1)c1csc(Nc2cc(Cl)c(Cl)c(Cl)c2)n1`: in data set [1], the EC50 stood at 1.5 µM. Besides, the CC50 at 48 h in data set [2] worked out at 41 µM.

Turning to `O=C(NCCCN1CCOCC1)c1csc(Nc2ccc(Cl)cc2)n1`, the half-maximal effective concentration (EC50) in data set [1] stood at 3.1 µM. In addition, the CC50 at 48 h in data set [2] was over 100 µM.

Regarding `CC(C)OCCCNC(=O)c1csc(Nc2ccc(Cl)c(F)c2)n1`, the EC50 in data set [1] came out at 0.5 µM. Further, the CC50 at 48 h in data set [2] is over 100 µM.

Turning to `CCOCCCNC(=O)c1csc(Nc2ccc(Cl)cc2)n1`, in data set [1], the EC50 amounted to 1.3 µM. Further, the cytotoxic concentration (CC50) at 48 h in data set [2] was over 100 µM.

Consider `CCOCCCNC(=O)c1csc(Nc2cc(F)c(Cl)c(F)c2)n1.CS(=O)(=O)O.CS(=O)(=O)O`, for which the Activity in the data set with Influenza A virus [5] is reported as 70%.
